Hits are enriched below; roughly 4% of the tested compounds scored in any of these assays.
ABHD5-PLIN5 inh: blocks binding of human ABHD5 to perilipin-5 | Q00G26+Q8WTS1 | Split G. princeps luciferase complementation, luminescence, 4 h | inhibition, % at 4 µM | hit rate 0.78% among 360,000 | AID 602281;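 active means inhibition above the mean inhibition across every tested compound plus 3 SD, cut at about 22% in these data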;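 further: 0% = DMSO only wells and the 100% control is not disclosed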
Granule exo inh: lytic granule exocytosis inhibition; TALL-104 LAMP-1 surface exposure, flow cytometry; cells stimulated with thapsigargin and PMA; inhibition, % at 10 µM; hit rate 0.66% among 360,000; AID 651702;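 active means inhibition above about 55%, limit read from the data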
CHOP UPR activ: activators of apoptotic arm of unfolded protein response (CHOP); CHO-CHOP luciferase reporter, UPR activation, luminescence; percent of tunicamycin response over DMSO baseline; activation, % at 10 µM; hit rate 0.34% among 330,000; AID 449763;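 active means at 10 µM dose, activation of 40% or more, normalized to positive control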;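 further: 100% = tunicamycin at 10 µg/mL and 0% = DMSO alone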
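Test system: CHO CHOP reporter cells. Input: 500 CHO-CHOP cells per well. Medium: F12 with 10% FBS. Technique: luciferase luminescence. Measure: percent activation relative to tunicamycin control. Dosing: 10 µM compound, 0.5% DMSO. Timing: 16-18 h cell attachment, then 6 h compound exposure, 37 °C.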
Mdm2-MdmX inh: human Mdm2/MdmX binding inhibition. inhibition, % at 8 µM. hit rate 3% among 330,000. SaOS-2 split-luciferase Mdm2/MdmX complementation, luminescence. AID 485346;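 active means inhibition of at least 50% at 8 µM in the primary screen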
UPR XBP1 act: adaptive UPR (XBP1) activation. CHO-XBP1 luciferase reporter, IRE1-XBP1 UPR activation, luminescence; percent of tunicamycin response, DMSO as zero. activation, % at 20 µM. hit rate 0.33% among 330,000;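 active means versus positive control, 20 µM dose yields 30% or more activation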;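 further: 100% = tunicamycin at 10 µg/mL and 0% = DMSO only wells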
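Material: CHO-XBP1 cells stably carrying IRE1-XBP1-driven luciferase reporter | Medium: F12 with 10% serum | Compound dosing: 20 µM single concentration, DMSO 1% | Incubation: Overnight seeding at 37 °C, 6 h compound treatment at 37 °C | Detection: Steady-Glo luminescence read | Read-out basis: % activation of reporter signal versus tunicamycin and DMSO controls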
Numbers without * were called inactive; nt = no result given.

SMILES	ABHD5-PLIN5 inh	Granule exo inh	CHOP UPR activ	Mdm2-MdmX inh	UPR XBP1 act
O=C(c1ccccc1)c1cc([N+](=O)[O-])ccc1N1CCCC1	2	0	-1	23	-1
CCN(C(=S)Nc1cc(S(=O)(=O)N2CCOCC2)ccc1Cl)c1cccc2ccccc12	-23	61*	1	17	0
CC(=O)N(CC1CCCO1)c1nnc(-c2cnccn2)s1 (centres undefined)	4	-1	3	-9	0
Cc1ccc2oc(=O)c(/C=C(\O)c3ccccc3)nc2c1	-1	-1	-2	-5	-1
CC(C)(c1ccccc1)c1ccc(OCC2CO2)cc1 (centres undefined)	-7	56*	2	7	-5
CC(=O)C(=Nc1ccc(Cl)cc1Cl)NNc1cccc(Cl)c1	-19	85*	-2	-7	2
Cc1ccccc1OCCNc1cc(N2CCN(CCO)CC2)ccc1[N+](=O)[O-]	22*	-5	0	18	-3
CC1=C(c2ccccc2)CCC1=O	2	80*	1	12	-1
COC(=O)c1ccccc1N/C=C1\CCc2c(c(C)nn2-c2ccccn2)C1=O	-5	65*	-2	34	-1
CCOc1ccc(/C=N/NC(=O)Cc2csc(Nc3cccc(C(F)(F)F)c3)n2)c(OCC)c1	-3	68*	4	-6	-1
O=C(CSc1nc2ccccc2s1)N1CCCCC1	-6	-4	4	-64	1
Cc1cccc(N(C(=O)c2snc(C(N)=O)c2N)C(C(=O)NCC2CCCO2)c2ccc(N(C)C)cc2)c1C (centres undefined)	-6	66*	1	-17	-4
CC1(C)CC[C@]2(C(=O)O)CC[C@]3(C)C(=CCC4[C@@]5(C)CC[C@H](O)C(C)(C)C5CC[C@]43C)C2C1 (some centres undefined)	0	56*	nt	nt	nt
S=C(NCc1ccccc1)C(=S)NCc1ccccc1	-5	97*	nt	nt	nt
CCn1cc(C(=O)N[C@@H](CCSC)C(=O)NCCO)c(=O)c2cc3c(cc21)OCO3	2	-13	-1	17	-1
Cc1cc(-c2nn(-c3ccccc3F)cc2CNCCc2cnccn2)c(C)s1	0	25	1	-4	-2
COc1ccc(NC(=S)Nc2ccc3nsnc3c2)cc1	23*	18	5	14	-3
COc1ccc(C(=O)c2sc3nc(-c4ccccc4)ccc3c2N)cc1OC	-4	8	3	17	9
O=C(NN=C1CCCC1)c1[nH]c2ccc(Br)cc2c1-c1ccccc1	nt	nt	0	27	-1
CSc1ncc(Cl)c(C(=O)Nc2ccc(C)c(C)c2)n1	0	-4	2	16	-4
CCOC(=O)c1c(-c2ccc(C)o2)csc1NC(=O)CSc1nncs1	47*	90*	1	-26	4
N#C/C(=C\c1ccc(N2CCOCC2)cc1)c1ccccc1	9	1	5	-155	1
O=Cc1cccnc1SCc1ccccc1	12	64*	2	48	29
CCOC(=O)c1c(C)n(C)c2ccc(O)c(CN(C)C)c12	2	-3	-1	31	-1
O=C(Nc1nc(-c2ccccc2)cs1)c1ccco1	5	2	6	-49	4
O=[N+]([O-])c1ccc(Cl)c(C2Nc3cccc4cccc(c34)N2)c1	4	56*	-4	44	1
CN1CC[C@@H]2C(=O)N3CCc4ccc(-c5ccc6c(c5)OCO6)cc4[C@@H]3C[C@@H]21	-9	0	nt	nt	nt
CC1CCCN(S(=O)(=O)c2ccc(NC(=O)Cn3nnc(-c4ccccc4F)n3)cc2)C1 (centres undefined)	22*	1	0	14	-5
